Data on 5 compounds can be found in ChEMBL document CHEMBL1157424, “Alisiaquinones and alisiaquinol, dual inhibitors of Plasmodium falciparum enzyme targets from a New Caledonian deep water sponge” (J Nat Prod, 2008).

Structures are written as SMILES. Active and inactive are the calls of the source. The calls are words filed in the database; no cut-off is given here.

The test system of data set [1] is Plasmodium falciparum. Briefly: Inhibition of Plasmodium falciparum Pfnek1 at 50 uM. In outline: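 Kinase reaction in 20 mM Tris/HCl pH 7.5 with 20 mM MgCl2, 2 mM MnCl2, 0.25 µCi [γ-33P]ATP and 5 µg myelin basic protein as substrate. Compounds were tested at 50, 5 and 1 µM with equal DMSO in all reactions. Reactions were stopped in Laemmli buffer and run on SDS gel. Gels were Coomassie-stained, dried, autoradiographed and quantified by phosphorimaging as % remaining activity.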

The test system of data set [2] is Plasmodium falciparum. Briefly: Inhibition of Plasmodium falciparum Pfnek1 at 1 uM. The method, boiled down:
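Compounds were tested at 50, 5 and 1 µM with equal DMSO in all reactions. Reactions were stopped with Laemmli buffer and run on SDS-PAGE. Remaining activity (%) was quantified by autoradiography and phosphorimaging; no IC50 was determined.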

Data set [3] in a line: Selectivity index ratio of IC50 for human MCF7 cells to IC50 for chloroquine-sensitive Plasmodium falciparum F32. The format is functional. The method, boiled down:
(§1)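 The ratio compares the MCF-7 IC50 with the parasite IC50. MCF-7 cells were grown in DMEM with 2 mM L-glutamine and 10% FCS at 37 °C, 5% CO2, and used in exponential growth. They were seeded at 200 000 cells/mL; after 24 h, compounds were added at 0.01–100 µg/mL. Viability was read by [3H]hypoxanthine incorporation and IC50 taken graphically from the curves. Parasite IC50s came from the [3H]hypoxanthine incorporation assay on synchronized cultures.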

For data set [4], the system named is Plasmodium falciparum. Briefly: Antiplasmodial activity against chloroquine-resistant Plasmodium falciparum FcM29 by [3H]hypoxanthine uptake. The format is functional, organism-based. In outline: (§2)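 Parasites kept in continuous culture per Trager and Jensen (modified) and synchronized every 48 h by 5% D-sorbitol lysis. Growth was read as [3H]hypoxanthine incorporation by the modified Desjardins method.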

Data set [5] is described as follows: Selectivity index ratio of IC50 for human MCF7 cells to IC50 for chloroquine-resistant Plasmodium falciparum FcM29. Format: functional. In outline: as §1
Data set [6] concerns Plasmodium falciparum. Briefly: Antiplasmodial activity against chloroquine-resistant Plasmodium falciparum FcB1 by [3H]hypoxanthine uptake. The format is functional, organism-based. The method, boiled down: as §2
Data set [7] in a line: Selectivity index ratio of IC50 for human MCF7 cells to IC50 for chloroquine-resistant Plasmodium falciparum FcB1. The format is functional. The method, boiled down:
as §1

Data set [8] deals with Plasmodium falciparum. Briefly: Antiplasmodial activity against chloroquine-sensitive Plasmodium falciparum F32 by [3H]hypoxanthine uptake. The format is functional, organism-based. In outline: as §2
For the next data set, the system named is MCF7. Briefly: Cytotoxicity against human MCF7 cells assessed as [3H]hypoxanthine incorporation. Format: cell-based. The method, boiled down: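 MCF-7 cells were grown in DMEM with 2 mM L-glutamine and 10% FCS at 37 °C, 5% CO2. Exponential-phase cells were trypsinized and seeded at 200 000 cells/mL. After 24 h, the medium was replaced with fresh medium containing compound at 0.01–100 µg/mL. Viability was read by [3H]hypoxanthine incorporation, and IC50 was taken graphically from dose-response curves.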

The test system of data set [9] is Plasmodium vinckei petteri. Briefly: Antiplasmodial activity as reduced parasitaemia at day 5 in Plasmodium vinckei petteri infected CD mice (Mus musculus) at 5 mg/kg/day intraperitoneal dose. The format is functional. The settings on record: ip, 120 h. The method, boiled down: (§3)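 Four-day suppressive test in female CD mice (20 ± 2 g), each infected on day 0 with 10^6 P. vinckei petteri-parasitized erythrocytes in RPMI. Groups of five received ip doses on days 0–3. Controls got RPMI alone. Parasitaemia was counted on Giemsa-stained tail-blood smears (≥5000 erythrocytes). % inhibition = (control − treated)/control × 100.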

Data set [10] is described as follows: Toxicity in Plasmodium vinckei petteri infected CD mice (Mus musculus) assessed as mortality at 5 mg/kg/day, intraperitoneally measured on day 1. Format: organism-based. Further details: route intraperitoneal. To be noted: in vivo, ip, read-out: INH. The method, boiled down:
(§4)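 4-day suppressive test in female CD mice (20 ± 2 g) infected on day 0 with 10^6 parasitized red cells in RPMI. Groups of five were dosed intraperitoneally on days 0–3 at 5 or 20 mg/kg; reference dosing was 1 or 10 mg/kg, with RPMI-alone controls. Parasitaemia was counted on day-4 Giemsa tail-blood smears. Survival was followed for three additional weeks.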

Data set [11] can be described thus: Toxicity in Plasmodium vinckei petteri infected CD mice (Mus musculus) assessed as mortality at 5 mg/kg/day, […] measured on day 5. The format is organism-based. The settings on record: in vivo, read-out: INH.
Data set [12] is described as follows: Toxicity in Plasmodium vinckei petteri infected CD mice (Mus musculus) assessed as mortality at 5 mg/kg/day, intraperitoneally measured on day 15. The settings on record: in vivo, ip, read-out: INH. The format is organism-based. On the set-up: route intraperitoneal. In outline:
as §4

The nature of data set [13]: Toxicity in Plasmodium vinckei petteri infected CD mice (Mus musculus) assessed as mortality at 20 mg/kg/day, intraperitoneally measured on day 1. Format: organism-based. Further details: route intraperitoneal. To be noted: in vivo, ip, read-out: INH. The method, boiled down: as §4
The nature of data set [14]: Toxicity in Plasmodium vinckei petteri infected CD mice (Mus musculus) assessed as mortality at 20 mg/kg/day, intraperitoneally measured on day 5. Format: organism-based. On the set-up: route intraperitoneal. The settings on record: in vivo, ip, read-out: INH. In outline:
as §4

Data set [15] in a line: Toxicity in Plasmodium vinckei petteri infected CD mice (Mus musculus) assessed as mortality at 20 mg/kg/day, intraperitoneally measured on day 15. The format is organism-based. Further details: route intraperitoneal. To be noted: in vivo, ip, read-out: INH. The method, boiled down:
as §4

The subject of data set [16] is Plasmodium vinckei petteri. Briefly: Antiplasmodial activity as reduced parasitaemia at day 5 in Plasmodium vinckei petteri infected CD mice (Mus musculus) at 20 mg/kg/day intraperitoneal dose. The format is functional. To be noted: ip, 120 h. In outline:
as §3

In data set [17] the test system is Plasmodium vinckei petteri. Briefly: Antiplasmodial activity as reduced parasitaemia at day 5 in Plasmodium vinckei petteri infected CD mice (Mus musculus) at 10 mg/kg/day intraperitoneal dose. The format is functional. To be noted: ip, 120 h. In outline: as §3
Data set [18] can be described thus: Toxicity in Plasmodium vinckei petteri infected CD mice (Mus musculus) assessed as mortality at 10 mg/kg/day, intraperitoneally measured on day 1. Format: organism-based. Further details: route intraperitoneal. The settings on record: in vivo, ip, read-out: INH. In outline: as §4
A short description of data set [19]: Toxicity in Plasmodium vinckei petteri infected CD mice (Mus musculus) assessed as mortality at 10 mg/kg/day, intraperitoneally measured on day 5. The format is organism-based. On the set-up: route intraperitoneal. The settings on record: in vivo, ip, read-out: INH. In outline:
as §4

The nature of data set [20]: Toxicity in Plasmodium vinckei petteri infected CD mice (Mus musculus) assessed as mortality at 10 mg/kg/day, intraperitoneally measured on day 15. Format: organism-based. To be noted: in vivo, ip, read-out: INH. Further details: route intraperitoneal. In outline:
as §4

The test system of data set [21] is Plasmodium vinckei petteri. Briefly: Antiplasmodial activity as reduced parasitaemia at day 5 in Plasmodium vinckei petteri infected CD mice (Mus musculus) at 1 mg/kg/day intraperitoneal dose. The format is functional. The settings on record: ip, 120 h. The method, boiled down:
as §3

The nature of data set [22]: Toxicity in Plasmodium vinckei petteri infected CD mice (Mus musculus) assessed as mortality at 1 mg/kg/day, intraperitoneally measured on day 1. The format is organism-based. Further details: route intraperitoneal. The settings on record: in vivo, ip, read-out: INH. In outline: as §4
Data set [23] is described as follows: Toxicity in Plasmodium vinckei petteri infected CD mice (Mus musculus) assessed as mortality at 1 mg/kg/day, intraperitoneally measured on day 5. Format: organism-based. Further details: route intraperitoneal. To be noted: in vivo, ip, read-out: INH. The method, boiled down: as §4
Data set [24] can be described thus: Toxicity in Plasmodium vinckei petteri infected CD mice (Mus musculus) assessed as mortality at 1 mg/kg/day, intraperitoneally measured on day 15. The format is organism-based. Further details: route intraperitoneal. To be noted: in vivo, ip, read-out: INH. The method, boiled down: as §4

Regarding `C[C@@]12CCC[C@]3(C)c4cc5c(cc4C(=O)[C@](O)(OC1)[C@H]23)C(=O)C=CC5=O` [ALISIAQUINONE A], in the data set on Plasmodium falciparum [1], the result was Active. Besides, in the data set on Plasmodium falciparum [2], the inhibition was found to be 41%. Moreover, the “Ratio IC50” value in data set [3] came to 4; in data set [5], 4; in data set [7] it was 5. The IC50 was found to be 8.5 µM in the data set with Plasmodium falciparum [4], 7.4 µM in the data set on Plasmodium falciparum [6], 9.1 µM in the data set on Plasmodium falciparum [8] and 36 µM with MCF7. In addition, in data set [9], the inhibition in vivo at 5 mg/kg/day was determined as 63%. The mortality in data set [10] was found to be 0%; in data set [11], 0%; in data set [12] it was 40%; in data set [13] it was 100%; in data set [14] it was 100%; in [15], 100%.

As to `C[C@@]12CCC[C@]3(C)c4cc5c(cc4C(=O)[C@](O)(OC1)[C@H]23)C(=O)C1=C(NCCS1(=O)=O)C5=O` [ALISIAQUINONE C], in the data set on Plasmodium falciparum [2], the outcome was inactive. The “Ratio IC50” value in data set [3] amounted to 270; in data set [5], 500; in data set [7], 200. The IC50 in the data set on Plasmodium falciparum [4] came out at 0.08 µM; in the data set with Plasmodium falciparum [6], 0.21 µM; with Plasmodium falciparum [8], 0.15 µM; in the data set on MCF7 it was 41 µM. In data set [9], this compound came in with an inhibition in vivo at 5 mg/kg/day of 36%. The mortality in data set [10] amounted to 0%; in data set [11], 0%; in [12] it was 60%; in [13], 60%; in data set [14], 80%; in data set [15], 100%. In data set [16], this compound showed an inhibition in vivo at 20 mg/kg/day of 42%.

Turning to `C[C@@]12CCC[C@]3(C)c4cc5c(O)ccc(O)c5cc4C(=O)[C@](O)(OC1)[C@H]23` [ALISIAQUINOL], the result in the data set on Plasmodium falciparum [1] was Active. For the same compound, the inhibition in the data set with Plasmodium falciparum [2] was 49%. The “Ratio IC50” value in data set [3] is given as <1. The IC50 stood at 7.9 µM in the data set on Plasmodium falciparum [4], 6.4 µM in the data set with Plasmodium falciparum [6], 9.9 µM in the data set with Plasmodium falciparum [8] and 1.7 µM in the data set with MCF7.

Consider `COC1=CC(=O)c2cc3c(cc2C1=O)C(=O)[C@]1(O)OC[C@@]2(C)CCC[C@@]3(C)[C@@H]21` [ALISIAQUINONE B], for which the “Ratio IC50” value in data set [3] was <1. Moreover, the IC50 with Plasmodium falciparum [4] was determined as 2.6 µM; in the data set with Plasmodium falciparum [6], 8.4 µM; with Plasmodium falciparum [8], 7.1 µM; in the data set with MCF7, 0.8 µM.

In [17], `CCN(CC)CCCC(C)Nc1ccnc2cc(Cl)ccc12` (stereo not drawn) [CHLOROQUINE] showed an inhibition in vivo at 10 mg/kg/day of 100%. Moreover, the mortality was found to be 0% in data set [18]; 0% in [19]; 0% in [20]; 0% in [22]; 0% in [23]; 100% in data set [24]. In addition, the IC50 in the data set on MCF7 came to 12 µM. Further, the inhibition in vivo at 1 mg/kg/day in data set [21] is 0%.
